Data published in ChEMBL document CHEMBL1135816, “6-Aryl-1,4-dihydro-benzo[d][1,3]oxazin- 2-ones: a novel class of potent, selective, and orally active nonsteroidal progesterone receptor antagonists” (J Med Chem, 2002).

Assays:
[1] = biological target: T1, Progesterone receptor (Homo sapiens, UniProt P06401); assay: Antagonist activity against progesterone receptor (PR) in an assay using PRE-luciferase plasmid co-transfected CV-1 cells; type: functional, cell-based
T1 sequence (P06401 whole entry): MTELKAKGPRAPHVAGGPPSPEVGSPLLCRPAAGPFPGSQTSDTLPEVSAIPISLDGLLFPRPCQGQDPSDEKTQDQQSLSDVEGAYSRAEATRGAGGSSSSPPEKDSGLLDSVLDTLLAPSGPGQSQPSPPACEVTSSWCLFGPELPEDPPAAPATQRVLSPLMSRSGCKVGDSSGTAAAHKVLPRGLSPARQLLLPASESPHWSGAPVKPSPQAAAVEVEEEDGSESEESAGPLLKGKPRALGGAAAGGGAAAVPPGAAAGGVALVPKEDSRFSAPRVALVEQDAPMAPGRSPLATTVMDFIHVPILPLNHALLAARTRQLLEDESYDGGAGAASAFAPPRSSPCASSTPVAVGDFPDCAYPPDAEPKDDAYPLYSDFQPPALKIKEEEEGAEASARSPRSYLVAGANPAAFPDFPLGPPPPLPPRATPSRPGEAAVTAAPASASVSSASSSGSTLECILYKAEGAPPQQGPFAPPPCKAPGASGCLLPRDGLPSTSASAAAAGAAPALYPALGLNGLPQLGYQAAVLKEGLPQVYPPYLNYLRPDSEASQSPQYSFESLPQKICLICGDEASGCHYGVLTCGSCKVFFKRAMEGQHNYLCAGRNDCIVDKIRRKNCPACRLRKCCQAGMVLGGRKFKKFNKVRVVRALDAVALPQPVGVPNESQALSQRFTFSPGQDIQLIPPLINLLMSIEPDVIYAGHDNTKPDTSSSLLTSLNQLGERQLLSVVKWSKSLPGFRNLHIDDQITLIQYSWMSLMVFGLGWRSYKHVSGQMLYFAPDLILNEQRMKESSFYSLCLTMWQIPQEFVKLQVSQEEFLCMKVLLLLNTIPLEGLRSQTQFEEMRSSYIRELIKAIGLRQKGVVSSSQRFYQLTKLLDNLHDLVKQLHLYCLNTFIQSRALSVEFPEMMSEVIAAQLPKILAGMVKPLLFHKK
Method in brief: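 CV-1 cells cotransfected with hPR and PRE-luciferase plasmids, luciferase read-out; IC50 averaged from at least duplicate determinations.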

[2] = biological target: T1, Progesterone receptor; assay: Antagonist activity against progesterone receptor (PR) in an alkaline phosphatase assay in the T47D human breast carcinoma cell line; type: functional, cell-based
[3] = Area under the curve (AUC) for the compound in female rats for a dose of 1 mg/kg administered intravenously.; type: ADME, organism-based; parameters: dose 1 mg/kg, route intravenous; settings: rat, in vivo, iv
[4] = Half life in female rats for a dose of 1 mg/kg administered intravenously.; type: ADME, organism-based; parameters: dose 1 mg/kg, route intravenous; settings: rat, in vivo, iv
[5] = Plasma clearance (Cl) for the compound in female rats for a dose of 1 mg/kg administered intravenously; type: ADME, organism-based; parameters: dose 1 mg/kg, route intravenous; settings: rat, iv, read-out: Clp (converted)
[6] = biological target: T2, Progesterone receptor (Rattus norvegicus) (UniProt Q63449); assay: Inhibitory activity against progesterone receptor (PR) in ovariectomized mature female rat decidualization model; type: functional
T2 sequence (whole entry): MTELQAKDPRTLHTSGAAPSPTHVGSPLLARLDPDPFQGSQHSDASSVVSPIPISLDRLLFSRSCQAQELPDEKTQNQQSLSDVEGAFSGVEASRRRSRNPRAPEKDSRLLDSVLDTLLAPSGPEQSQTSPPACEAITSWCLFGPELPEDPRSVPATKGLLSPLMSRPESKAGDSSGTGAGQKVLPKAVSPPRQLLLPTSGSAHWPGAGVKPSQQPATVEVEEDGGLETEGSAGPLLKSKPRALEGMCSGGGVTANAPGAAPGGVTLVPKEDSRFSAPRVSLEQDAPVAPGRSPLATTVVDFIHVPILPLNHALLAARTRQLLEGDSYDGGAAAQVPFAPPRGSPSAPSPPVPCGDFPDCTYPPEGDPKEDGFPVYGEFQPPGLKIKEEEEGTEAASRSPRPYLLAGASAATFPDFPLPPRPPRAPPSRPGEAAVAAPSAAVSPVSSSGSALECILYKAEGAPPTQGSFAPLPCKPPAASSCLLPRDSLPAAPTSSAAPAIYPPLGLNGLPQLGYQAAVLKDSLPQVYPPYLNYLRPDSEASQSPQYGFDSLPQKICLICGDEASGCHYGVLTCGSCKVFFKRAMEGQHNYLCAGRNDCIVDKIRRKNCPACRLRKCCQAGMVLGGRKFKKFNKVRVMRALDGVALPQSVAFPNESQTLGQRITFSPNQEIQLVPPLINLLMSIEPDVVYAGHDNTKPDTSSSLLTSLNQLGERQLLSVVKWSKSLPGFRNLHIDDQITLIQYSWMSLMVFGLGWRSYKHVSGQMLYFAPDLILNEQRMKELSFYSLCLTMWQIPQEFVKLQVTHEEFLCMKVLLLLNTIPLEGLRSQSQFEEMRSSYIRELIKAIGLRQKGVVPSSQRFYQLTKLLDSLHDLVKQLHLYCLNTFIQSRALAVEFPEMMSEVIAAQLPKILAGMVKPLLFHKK
Method in brief: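 Ovariectomized mature rats dosed orally for 7 days, with progesterone 5.6 mg/kg SC given alongside; vehicle-only controls. Decidual response (D/C) measured 24 h after the final treatment, seven animals per point. ED50 averaged from at least duplicate determinations.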

[7] = biological target: T1, Progesterone receptor; assay: Agonist activity against progesterone receptor (PR) in an alkaline phosphatase assay in the T47D human breast carcinoma cell line; type: functional, cell-based
Method in brief: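 T47D human breast carcinoma cells scored for PR agonism via alkaline phosphatase read-out; EC50 taken as the mean of at least duplicate determinations.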

[8] = biological target: T2, Progesterone receptor (Rattus norvegicus); assay: inhibitory activity against progesterone receptor (PR) in ovariectomized mature female rat complement C3 model; type: functional
Method in brief: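 Adult ovariectomized rats given oral doses; read-out is reversal of progestin down-regulation of estrogen-induced complement C3 synthesis in uterine epithelium. ED50 averaged from at least duplicate determinations.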

Compound	IC50 [1] [nM]	IC50 [2] [nM]	ED50 [6] [mg/kg]	further results
CC1(C)OC(=O)Nc2ccc(-c3cccc(C#N)c3)cc21	9.9	17	7	AUC [3]: 460 ng·h/mL; half-life [4]: 36 min; clearance [5]: 36.3 mL/min/kg
COc1cccc(-c2ccc3c(c2)C(C)(C)OC(=O)N3)c1	38.3	19.5	–	–
CC1(C)OC(=O)Nc2c(F)cc(-c3cc(F)cc(C#N)c3)cc21	98.8	26.2	0.6	–
CC1(C)OC(=O)Nc2ccc(-c3cccc(Cl)c3)cc21	9.3	30	> 30	–
CC1(C)OC(=O)Nc2ccc(-c3ccccc3Cl)cc21	500	300	–	–
CC#C[C@]1(O)CC[C@H]2[C@@H]3CCC4=CC(=O)CCC4=C3[C@@H](c3ccc(N(C)C)cc3)C[C@@]21C	–	–	0.3	ED50 [8]: 1.7 mg/kg

More lines, main results first:

IC50 [1] [nM]	IC50 [2] [nM]	ED50 [6] [mg/kg]	Compound	further results
–	15.1	–	CC1(C)OC(=O)Nc2ccc(-c3ccc(F)c(C#N)c3)cc21	–
2.6	–	2	CC1(C)OC(=O)Nc2ccc(-c3cc(F)cc(Cl)c3)cc21	EC50 [7]: 500 nM
642	30	–	CC1(C)OC(=O)Nc2ccc(-c3ccc(Cl)cc3)cc21	–
3.8	8.2	1.5	CC1(C)OC(=O)Nc2ccc(-c3cccc(F)c3)cc21	–
